Reference: ChEMBL document CHEMBL1146871, “Hydrazides of clozapine: a new class of D1 dopamine receptor subtype selective antagonists” (Bioorg Med Chem Lett, 2006)

Experiments:
[1] = molecular target: T1, Alpha-2A adrenergic receptor (Homo sapiens, UniProt P08913); experiment: Binding affinity at adrenergic alpha2A receptor
T1 sequence (P08913 whole entry): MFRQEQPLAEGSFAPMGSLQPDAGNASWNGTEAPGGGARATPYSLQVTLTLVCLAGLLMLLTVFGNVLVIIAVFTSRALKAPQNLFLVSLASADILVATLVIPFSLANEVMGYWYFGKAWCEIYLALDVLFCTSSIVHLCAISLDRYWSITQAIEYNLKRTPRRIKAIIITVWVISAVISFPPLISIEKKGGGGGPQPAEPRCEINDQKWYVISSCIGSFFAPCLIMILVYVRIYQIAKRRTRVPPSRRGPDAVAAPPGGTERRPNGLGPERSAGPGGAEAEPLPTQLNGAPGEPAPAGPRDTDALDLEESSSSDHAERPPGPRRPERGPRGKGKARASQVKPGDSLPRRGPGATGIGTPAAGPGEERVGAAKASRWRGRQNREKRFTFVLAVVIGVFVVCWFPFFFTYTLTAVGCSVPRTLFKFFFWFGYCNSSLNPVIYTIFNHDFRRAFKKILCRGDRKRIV

[2] = AUC in Sprague-Dawley rat plasma at 10 mg/kg, po; assay type: ADME, organism-based; design: dose 10 mg/kg, route oral
Summary of the method: (§1)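 Single oral dose of 10 mg/kg to two male Sprague-Dawley rats. Blood drawn at several time points. Plasma levels of individual animals, generally within ±25% of the mean, were used to calculate PK parameters.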

D(2) dopamine receptor [3] = molecular target: T2, D(2) dopamine receptor (Homo sapiens, UniProt P14416); experiment: Displacement of [3H]methylspiperone from human dopamine D2 receptor expressed in CHO cells; assay type: cell-based
T2 sequence (P14416 whole entry): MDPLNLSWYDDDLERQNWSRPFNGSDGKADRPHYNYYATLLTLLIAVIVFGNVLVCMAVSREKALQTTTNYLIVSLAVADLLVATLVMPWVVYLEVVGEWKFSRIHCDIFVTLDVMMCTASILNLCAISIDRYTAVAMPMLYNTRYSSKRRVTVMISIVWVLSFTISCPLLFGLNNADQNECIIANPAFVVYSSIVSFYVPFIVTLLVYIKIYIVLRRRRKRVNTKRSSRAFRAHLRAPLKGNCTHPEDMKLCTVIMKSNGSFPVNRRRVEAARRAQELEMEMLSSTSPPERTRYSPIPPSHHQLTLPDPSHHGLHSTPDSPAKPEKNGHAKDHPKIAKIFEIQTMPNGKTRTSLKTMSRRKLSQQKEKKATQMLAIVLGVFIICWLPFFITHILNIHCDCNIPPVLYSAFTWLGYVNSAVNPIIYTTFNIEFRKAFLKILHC

D(4) dopamine receptor = molecular target: T3, D(4) dopamine receptor (Homo sapiens, UniProt P21917); experiment: Binding affinity at dopamine D4 receptor
T3 sequence (P21917 whole entry): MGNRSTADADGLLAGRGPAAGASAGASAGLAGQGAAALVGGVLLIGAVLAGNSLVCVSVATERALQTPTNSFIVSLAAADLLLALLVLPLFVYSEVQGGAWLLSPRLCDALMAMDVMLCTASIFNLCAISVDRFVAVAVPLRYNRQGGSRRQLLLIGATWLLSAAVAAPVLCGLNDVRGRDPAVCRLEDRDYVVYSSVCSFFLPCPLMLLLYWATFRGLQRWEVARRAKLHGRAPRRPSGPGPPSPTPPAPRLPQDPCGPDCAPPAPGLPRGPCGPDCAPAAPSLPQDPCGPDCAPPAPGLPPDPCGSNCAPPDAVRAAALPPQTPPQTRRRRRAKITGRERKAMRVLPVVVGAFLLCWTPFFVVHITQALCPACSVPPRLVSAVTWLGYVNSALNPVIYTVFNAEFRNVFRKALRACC

D(2) dopamine receptor [4] = molecular target: T2, D(2) dopamine receptor; experiment: Binding affinity at dopamine D2 receptor
Summary of the method: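 Membranes from cells stably expressing D2 receptor (4-7 pmol/mg protein; Ltk- cells in one passage, CHO in another), made by hypotonic lysis and 48,000g spin and stored at -80 °C. Incubated with 0.5 nM [3H]methylspiperone for 1 h at room temperature. Nonspecific binding set by 10 µM (-)-sulpiride. Rapid filtration, then scintillation counting. One-site competition fit; Ki is the mean of separate determinations.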

D(1B) dopamine receptor = D(1B) dopamine receptor (Homo sapiens, UniProt P21918); experiment: Binding affinity at dopamine D5 receptor
Chain of D(1B) dopamine receptor (P21918 whole entry): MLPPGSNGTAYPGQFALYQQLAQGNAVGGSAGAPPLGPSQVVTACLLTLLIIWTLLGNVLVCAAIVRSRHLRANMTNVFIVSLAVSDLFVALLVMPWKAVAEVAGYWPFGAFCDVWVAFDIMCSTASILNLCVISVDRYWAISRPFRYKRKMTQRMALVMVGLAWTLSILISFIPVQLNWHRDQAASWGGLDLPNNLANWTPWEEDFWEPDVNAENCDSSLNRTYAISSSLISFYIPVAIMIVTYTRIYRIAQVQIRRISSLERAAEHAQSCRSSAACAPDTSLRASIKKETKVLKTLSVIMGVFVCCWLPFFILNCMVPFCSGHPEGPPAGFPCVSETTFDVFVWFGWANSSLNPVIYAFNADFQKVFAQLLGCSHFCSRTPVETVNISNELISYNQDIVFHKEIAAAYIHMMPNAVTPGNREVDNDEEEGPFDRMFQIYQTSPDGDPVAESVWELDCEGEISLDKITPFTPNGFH

D(1A) dopamine receptor [5] = molecular target: T4, D(1A) dopamine receptor (Homo sapiens, UniProt P21728); experiment: Displacement of [3H]SCH 23390 from human dopamine D1 receptor expressed in CHO cells; assay type: cell-based
T4 sequence (P21728 whole entry): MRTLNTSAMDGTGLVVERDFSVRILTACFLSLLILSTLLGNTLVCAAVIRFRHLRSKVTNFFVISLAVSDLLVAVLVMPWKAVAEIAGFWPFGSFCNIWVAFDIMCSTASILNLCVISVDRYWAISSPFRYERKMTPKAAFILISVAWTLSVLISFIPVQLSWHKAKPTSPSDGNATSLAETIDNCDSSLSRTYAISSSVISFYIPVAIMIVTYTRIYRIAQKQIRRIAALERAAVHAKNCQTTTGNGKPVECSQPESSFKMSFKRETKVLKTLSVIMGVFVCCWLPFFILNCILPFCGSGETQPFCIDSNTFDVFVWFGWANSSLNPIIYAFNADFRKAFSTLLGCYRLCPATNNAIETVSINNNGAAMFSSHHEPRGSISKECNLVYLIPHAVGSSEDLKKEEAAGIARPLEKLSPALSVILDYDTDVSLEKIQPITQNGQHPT

D(1A) dopamine receptor [6] = molecular target: T4, D(1A) dopamine receptor; experiment: Activity at dopamine D1 receptor by cAMP assay; assay type: functional; settings: for Activity: filed as antagonist
[7] = Tmax in Sprague-Dawley rat plasma at 10 mg/kg, po; assay type: ADME, organism-based; design: dose 10 mg/kg, route oral; summary of the method: as §1
[8] = Cmax in Sprague-Dawley rat plasma at 10 mg/kg, po; assay type: ADME, organism-based; design: dose 10 mg/kg, route oral; summary of the method: as §1
[9] = molecular target: 5-hydroxytryptamine receptor 2A (Homo sapiens, UniProt P28223); experiment: Binding affinity at 5HT2A receptor
Chain of 5-hydroxytryptamine receptor 2A (P28223 whole entry): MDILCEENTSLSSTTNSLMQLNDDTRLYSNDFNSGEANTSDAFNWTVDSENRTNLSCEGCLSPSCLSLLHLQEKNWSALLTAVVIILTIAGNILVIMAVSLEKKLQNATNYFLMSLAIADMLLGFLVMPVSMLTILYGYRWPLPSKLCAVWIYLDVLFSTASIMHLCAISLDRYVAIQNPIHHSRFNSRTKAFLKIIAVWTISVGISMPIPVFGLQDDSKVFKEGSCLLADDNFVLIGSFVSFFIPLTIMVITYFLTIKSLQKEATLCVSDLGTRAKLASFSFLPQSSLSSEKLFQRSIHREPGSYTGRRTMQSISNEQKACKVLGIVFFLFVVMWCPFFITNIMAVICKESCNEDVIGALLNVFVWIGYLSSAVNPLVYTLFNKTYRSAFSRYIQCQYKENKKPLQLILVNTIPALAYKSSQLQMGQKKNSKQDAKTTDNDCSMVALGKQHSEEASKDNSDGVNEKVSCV

| Compound | Ki [1] | AUC [2] | Ki (D(2) dopamine receptor [3]) | Ki (D(4) dopamine receptor) | Ki (D(2) dopamine receptor [4]) | Ki (D(1B) dopamine receptor) | Ki (D(1A) dopamine receptor [5]) | Kb (D(1A) dopamine receptor [6]) | Activity (D(1A) dopamine receptor [6]) | Tmax [7] | Cmax [8] | Ki [9] |
| --- | --- | --- | --- | --- | --- | --- | --- | --- | --- | --- | --- | --- |
| Cc1cccc(C)c1C(=O)NN1c2ccc(Cl)cc2N=C(N2CCN(C)CC2)c2ccccc21 | 791 nM |  | 287 nM | 1870 nM | 287 nM | 31 nM | 3 nM | 2.8 nM | Antagonist |  |  | 2.2 nM |
| CN1CCN(C2=Nc3cc(Cl)ccc3N(NC(=O)c3cccc4ccccc34)c3ccccc32)CC1 | 882 nM | 12900 ng·h/mL | 458 nM | 977 nM | 458 nM | 105 nM | 3.8 nM | 2 nM | Antagonist | 1 h | 3570 ng/mL | 1 nM |
| CN1CCN(C2=Nc3cc(Cl)ccc3N(NC(=O)c3c(F)cccc3C(F)(F)F)c3ccccc32)CC1 | 2000 nM |  | 383 nM | 2000 nM | 383 nM | 7 nM | 2.5 nM | 2.3 nM | Antagonist |  |  | 1.2 nM |

Now those with a lower Ki [1], led by results:

| Ki [1] | AUC [2] | Ki (D(2) dopamine receptor [3]) | Ki (D(4) dopamine receptor) | Ki (D(2) dopamine receptor [4]) | Ki (D(1B) dopamine receptor) | Ki (D(1A) dopamine receptor [5]) | Kb (D(1A) dopamine receptor [6]) | Activity (D(1A) dopamine receptor [6]) | Tmax [7] | Cmax [8] | Ki [9] | Compound |
| --- | --- | --- | --- | --- | --- | --- | --- | --- | --- | --- | --- | --- |
| 169 nM | 2670 ng·h/mL | 340 nM | 1810 nM | 340 nM | 38 nM | 1.6 nM | 0.7 nM | Antagonist | 0.5 h | 802 ng/mL | 13.8 nM | COc1cccc(OC)c1C(=O)NN1c2ccc(Cl)cc2N=C(N2CCN(C)CC2)c2ccccc21 |
| 456 nM |  | 1020 nM | 4850 nM | 1020 nM | 58 nM | 3.2 nM | 6.7 nM | Antagonist |  |  | 2.9 nM | Cc1cccc(N)c1C(=O)NN1c2ccc(Cl)cc2N=C(N2CCN(C)CC2)c2ccccc21 |
| 455 nM | 2660 ng·h/mL | 181 nM | 870 nM | 181 nM | 73 nM | 4 nM | 2.8 nM | Antagonist | 1 h | 821 ng/mL | 1 nM | CN1CCN(C2=Nc3cc(Cl)ccc3N(NC(=O)c3ccccc3Cl)c3ccccc32)CC1 |
| 327 nM |  | 496 nM | 808 nM | 496 nM | 53 nM | 2.6 nM | 1.7 nM | Antagonist |  |  | 0.9 nM | CN1CCN(C2=Nc3cc(Cl)ccc3N(NC(=O)c3c(N)cccc3Cl)c3ccccc32)CC1 |
